# Data: PMC4530033 (Journal of immunology (Baltimore, Md. : 1950), 2015)
# What was measured:
# DNMT1 = DNMT1 (Homo sapiens, UniProt P26358); assay: DNMT enzymatic activity in vitro; type: biochemical; conditions: recombinant DNMT1; 10-dose, 3-fold serial dilutions starting at 10 μM
# Method in brief: (§1)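 Recombinant human enzyme with ³H-S-adenosylmethionine as substrate. Test compound was run at 10 doses, 3-fold serial dilution from 10 μM. […] Activity was plotted against concentration and IC50 fitted by curve regression. Three independent assays used three compound lots.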
# DNMT3a = DNMT3a (Homo sapiens, UniProt Q9Y6K1); assay: DNMT enzymatic activity in vitro; type: biochemical; conditions: recombinant DNMT3a; 10-dose, 3-fold serial dilutions starting at 10 μM
# Sequence of DNMT3a (Q9Y6K1 whole entry, looked up, species assumed): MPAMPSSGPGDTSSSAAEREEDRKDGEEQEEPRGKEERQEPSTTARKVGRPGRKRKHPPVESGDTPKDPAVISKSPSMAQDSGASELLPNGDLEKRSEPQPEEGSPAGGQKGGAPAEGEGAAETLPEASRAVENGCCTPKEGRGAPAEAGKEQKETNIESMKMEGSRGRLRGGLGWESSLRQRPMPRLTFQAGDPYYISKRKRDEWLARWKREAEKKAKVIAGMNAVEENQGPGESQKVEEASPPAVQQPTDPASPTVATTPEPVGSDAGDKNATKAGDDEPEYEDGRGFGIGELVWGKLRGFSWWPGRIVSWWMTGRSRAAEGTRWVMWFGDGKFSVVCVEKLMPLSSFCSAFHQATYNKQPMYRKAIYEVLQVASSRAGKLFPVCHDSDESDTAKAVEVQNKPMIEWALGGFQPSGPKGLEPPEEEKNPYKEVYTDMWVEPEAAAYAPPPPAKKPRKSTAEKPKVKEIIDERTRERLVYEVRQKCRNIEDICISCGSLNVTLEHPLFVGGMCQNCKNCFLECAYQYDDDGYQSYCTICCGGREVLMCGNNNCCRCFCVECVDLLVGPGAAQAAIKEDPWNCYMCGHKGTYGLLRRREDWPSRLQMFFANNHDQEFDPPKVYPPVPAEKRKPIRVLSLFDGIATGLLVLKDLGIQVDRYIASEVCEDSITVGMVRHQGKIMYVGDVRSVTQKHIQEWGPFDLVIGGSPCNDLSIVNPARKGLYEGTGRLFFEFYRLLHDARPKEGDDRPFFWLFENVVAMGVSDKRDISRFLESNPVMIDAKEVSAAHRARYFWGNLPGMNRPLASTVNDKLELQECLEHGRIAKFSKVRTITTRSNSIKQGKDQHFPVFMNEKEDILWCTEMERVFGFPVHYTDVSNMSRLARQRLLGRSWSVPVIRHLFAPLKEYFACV
# Method in brief: as §1
# DNMT3b = DNMT3b (Homo sapiens, UniProt Q9UBC3); assay: DNMT enzymatic activity in vitro; type: biochemical; conditions: recombinant DNMT3b; 10-dose, 3-fold serial dilutions starting at 10 μM
# Method in brief: as §1
# LS411N and SW620 cells [1] = assay: Global H3K9 methylation by Western blot of histone acidic extracts; type: cell-based, human; conditions: 2 days
# Method in brief: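 Cells were exposed to test compound at several concentrations for 2 days. Lysis buffer was 20 mM Tris-HCl pH 8, 150 mM NaCl, 5 mM EDTA, 0.5% NP-40 with protease inhibitors, for 30 min. After centrifugation the pellet went into 0.1M HCl on ice for 30 min. The acid extract was neutralised with Tris-HCl pH 9.0, blotted for H3K9me2/H3K9me3, and reprobed for total H3 as normaliser.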
# LS411N and SW620 cells [2] = assay: BNIP3 promoter DNA methylation by methylation specific-PCR; type: cell-based, human; conditions: 3 days
# Method in brief: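 Cells were exposed to test compound at several concentrations for 3 days. Methylation status of the BNIP3 promoter CpG island was then assessed by methylation-specific PCR, with separate primers for the unmethylated and methylated forms.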
# [3] = test system: LS411N-5FU-R and SW620-5FU-R cells; assay: Fas expression; type: cell-based, human; conditions: 20 nM, 2 days
# Method in brief: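 Cells were cultured with or without 20 nM test compound for 2 days. Surface Fas was measured by flow cytometry with a Fas-specific mAb against an IgG isotype control, quantified as MFI (mean, SD). Fas mRNA in SW620-5FU-R was measured by real-time RT-PCR.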
# SW620 and SW480 cells = assay: ChIP analysis of the FAS promoter region; type: cell-based, human; conditions: 2 days
# Method in brief: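 Cells (SW620 given 50 nM test compound for H3K9me3 and RNA Pol II; SW480 and SW620 for H3K9ac) treated 2 days. ChIP followed the kit manufacturer's protocol with anti-H3K9me3, anti-H3K9ac or anti-RNA Pol II, and IgG as the negative control. The FAS promoter ChIP 1 region was read by semi-quantitative PCR and by real-time PCR, against 2 ng genomic DNA set at 1.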
# [4] = test system: LS411N-5FU-R and SW620-5FU-R cells; assay: Sensitization to FasL-induced apoptosis; type: cell-based, human; conditions: sublethal doses plus FasL, 24h
# [5] = test system: SW620-5FU-R and LS411N-5FU-R cells; assay: Cell surface DR4 and DR5 expression by flow cytometry; type: cell-based, human; conditions: 2 days
# Method in brief: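 Cells were plated at 1×10^5 per well and exposed to 0, 20 or 50 nM test compound. They were then stained with anti-DR4 (TRAIL-R1) or anti-DR5 (TRAIL-R2) antibodies and analysed by flow cytometry.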
# [6] = test system: LS411N-5FU-R and SW620-5FU-R cells; assay: Sensitization to Drozitumab-induced apoptosis; type: cell-based, human; conditions: verticillin A 20 nM, Drozitumab 500 ng/ml, 24h
# Method in brief: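 Cells were given test compound (20 nM), drozitumab (500 ng/ml) or both for 24 h. Floating and adherent cells were pooled and stained with Annexin V and PI, then read by flow cytometry. % apoptotic death = % Annexin V⁺PI⁺ of treated minus untreated control (mean, SD).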
# [7] = Mouse serum liver enzyme profiles; type: in vivo; conditions: at the efficacious dose (1 mg/kg i.v.); preliminary assays
# [8] = test system: metastatic human CRC cells; assay: Cell growth / viability; type: cell-based
# Sequence of DNMT1 (P26358 whole entry, species assumed): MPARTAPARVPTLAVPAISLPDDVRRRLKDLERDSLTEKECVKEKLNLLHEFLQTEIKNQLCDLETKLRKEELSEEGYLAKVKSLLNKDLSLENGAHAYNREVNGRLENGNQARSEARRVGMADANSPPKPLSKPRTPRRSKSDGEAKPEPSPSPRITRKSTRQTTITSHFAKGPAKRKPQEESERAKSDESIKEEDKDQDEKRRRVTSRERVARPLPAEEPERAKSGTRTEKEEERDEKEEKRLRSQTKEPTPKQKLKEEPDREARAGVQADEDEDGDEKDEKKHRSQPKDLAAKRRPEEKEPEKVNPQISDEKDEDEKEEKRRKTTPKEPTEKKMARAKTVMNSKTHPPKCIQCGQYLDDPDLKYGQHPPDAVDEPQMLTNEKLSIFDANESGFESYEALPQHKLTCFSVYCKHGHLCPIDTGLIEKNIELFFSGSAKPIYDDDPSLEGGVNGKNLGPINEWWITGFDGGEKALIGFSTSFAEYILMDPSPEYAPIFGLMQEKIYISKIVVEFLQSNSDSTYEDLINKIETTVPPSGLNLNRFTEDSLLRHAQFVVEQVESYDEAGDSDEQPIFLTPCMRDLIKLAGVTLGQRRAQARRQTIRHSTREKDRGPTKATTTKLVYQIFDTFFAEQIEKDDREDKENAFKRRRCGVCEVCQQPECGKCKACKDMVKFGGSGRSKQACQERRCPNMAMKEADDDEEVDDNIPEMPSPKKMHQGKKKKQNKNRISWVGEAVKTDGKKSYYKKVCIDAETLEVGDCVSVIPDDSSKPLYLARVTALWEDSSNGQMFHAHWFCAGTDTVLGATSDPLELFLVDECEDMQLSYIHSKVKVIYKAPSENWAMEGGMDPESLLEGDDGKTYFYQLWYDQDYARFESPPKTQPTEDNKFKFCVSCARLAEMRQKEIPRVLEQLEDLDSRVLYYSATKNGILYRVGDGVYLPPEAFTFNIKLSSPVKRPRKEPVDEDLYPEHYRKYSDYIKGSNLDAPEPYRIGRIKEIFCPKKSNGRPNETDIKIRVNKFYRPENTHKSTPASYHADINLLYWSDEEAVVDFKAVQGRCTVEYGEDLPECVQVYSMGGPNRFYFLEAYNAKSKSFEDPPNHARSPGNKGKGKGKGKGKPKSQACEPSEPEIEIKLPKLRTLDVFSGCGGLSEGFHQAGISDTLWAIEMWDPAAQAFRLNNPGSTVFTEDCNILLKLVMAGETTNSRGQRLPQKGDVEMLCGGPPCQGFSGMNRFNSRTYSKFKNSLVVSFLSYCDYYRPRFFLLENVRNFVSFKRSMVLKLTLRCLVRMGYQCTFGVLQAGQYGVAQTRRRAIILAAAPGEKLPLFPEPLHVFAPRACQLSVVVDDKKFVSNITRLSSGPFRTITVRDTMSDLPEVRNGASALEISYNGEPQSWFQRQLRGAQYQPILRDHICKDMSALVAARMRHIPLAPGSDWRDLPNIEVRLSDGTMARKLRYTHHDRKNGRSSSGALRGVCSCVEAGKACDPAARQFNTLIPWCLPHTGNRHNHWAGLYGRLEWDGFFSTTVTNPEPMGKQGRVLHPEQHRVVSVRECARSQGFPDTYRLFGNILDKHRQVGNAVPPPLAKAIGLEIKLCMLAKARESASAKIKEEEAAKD
Structure (SMILES),effect on DNMT1 enzymatic activity (DNMT1),effect on DNMT3a enzymatic activity (DNMT3a),effect on DNMT3b enzymatic activity (DNMT3b),H3K9me2 and H3K9me3 levels (LS411N and SW620 cells [1]),DNA demethylation of the BNIP3 promoter region (LS411N and SW620 cells [2]),"cell surface Fas receptor level ([3]; LS411N-5FU-R and SW620-5FU-R cells, flow cytometry)","Fas mRNA level ([3]; SW620-5FU-R cells, real time RT-PCR)",H3K9ac level in the FAS promoter region (SW620 and SW480 cells; SW480 cells),"H3K9me3 level in the FAS promoter region (SW620 and SW480 cells; SW620 cells, 50 nM)","RNA Pol II level in the FAS promoter region (SW620 and SW480 cells; SW620 cells, 50 nM)","H3K9ac level in the FAS promoter region (SW620 and SW480 cells; SW620 cells, increase)",sensitization of tumor cells to FasL-induced apoptosis [4],DR4 expression [5],DR5 expression level [5],cell sensitivity to Drozitumab [6],liver toxicity [7],sensitivity of 5-FU-resistant human CRC cells to verticillin A ([8]; 5-FU-resistant cells versus parent cell lines (Fig. S2B)),dose effective in suppression of metastatic human CRC cell growth ([8]; relatively high dose)
"CN1C(=O)[C@]23SS[C@@]1(C)C(=O)N2[C@H]1Nc2ccccc2[C@@]1([C@@]12c4ccccc4N[C@@H]1N1C(=O)[C@@]4(C)SS[C@]1(C(=O)N4C)[C@H]2O)[C@@H]3O [Verticillin A, verticillin A]",no inhibitory effect,no inhibitory effect,no inhibitory effect,diminished,did not result in DNA demethylation,significantly increased,significantly increased,dramatically increased,decreased,did not identify an increase,at a low degree,significantly greater efficacy than either decitabine or vorinostat,did not alter,increased,significantly increased,minimal liver toxicity,as sensitive to verticillin A as the parent cell lines,100 nM
Nc1ncn([C@H]2C[C@H](O)[C@@H](CO)O2)c(=O)n1 [decitabine],,,,,,,,,,,,to a small degree,,,,,,
O=C(CCCCCCC(=O)Nc1ccccc1)NO [vorinostat],,,,,,,,,,,,to a small degree,,,,,,
